The target of one assay is T1, Adenosine receptor A2b (Homo sapiens, UniProt P29275).
T1 sequence (P29275 whole entry): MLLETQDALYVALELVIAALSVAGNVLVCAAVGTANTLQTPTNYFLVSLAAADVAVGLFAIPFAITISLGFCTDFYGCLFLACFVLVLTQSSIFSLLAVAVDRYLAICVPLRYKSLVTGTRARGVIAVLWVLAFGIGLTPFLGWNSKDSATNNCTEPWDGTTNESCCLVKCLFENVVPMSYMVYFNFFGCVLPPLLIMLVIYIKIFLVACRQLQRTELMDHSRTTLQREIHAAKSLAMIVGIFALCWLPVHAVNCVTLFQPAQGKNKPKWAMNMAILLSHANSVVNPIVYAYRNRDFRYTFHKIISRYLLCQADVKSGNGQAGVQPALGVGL
The assay is described as follows: Antagonist activity at human A2B receptor expressed in CHO cell membrane assessed as reduction in NECA-stimulated adenylyl cyclase activity in presence of [alpha32P]ATP. The class given is functional, cell membranes.

Another assay has as its target Adenosine receptor A2a (Homo sapiens, UniProt P29274). In words: Displacement of [3H]-NECA from human A2A receptor expressed in CHO cell membrane by radioligand binding assay. The class given is cell membranes. The procedure, abridged:
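Crude membrane fraction from transfected CHO cells, obtained by 1,000 x g then 100,000 x g centrifugation, in 50 mM Tris/HCl pH 7.4, stored at -80 °C. Radioligand at 10 nM; 100 µM R-PIA defined nonspecific binding. Ki computed with SCTFIT, mean of 3-6 replicates.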
On the technique in general: In a radioligand displacement assay an active substance lowers the binding of a labelled ligand.

A further assay concerns the target T2, Adenosine receptor A3 (Homo sapiens, UniProt P0DMS8).
T2 sequence (P0DMS8 whole entry): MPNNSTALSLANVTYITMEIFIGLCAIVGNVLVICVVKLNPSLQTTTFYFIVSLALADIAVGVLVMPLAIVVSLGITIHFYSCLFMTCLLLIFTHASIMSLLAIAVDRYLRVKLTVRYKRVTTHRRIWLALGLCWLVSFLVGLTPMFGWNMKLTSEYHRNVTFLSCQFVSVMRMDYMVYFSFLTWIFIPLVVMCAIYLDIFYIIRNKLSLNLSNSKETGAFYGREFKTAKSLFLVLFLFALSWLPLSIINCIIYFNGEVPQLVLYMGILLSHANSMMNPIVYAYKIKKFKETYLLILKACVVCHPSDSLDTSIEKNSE
The assay is described as follows: Displacement of [3H]-HEMADO from human A3 receptor expressed in CHO cell membrane by radioligand binding assay. The class given is cell membranes. A digest of the protocol: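 Membranes from CHO cells with human receptor: low-speed spin at 1,000 x g, then crude membranes pelleted at 100,000 x g. Resuspended in 50 mM Tris/HCl, 10 mM MgCl2, 1 mM EDTA, pH 8.25, stored at -80 °C. Radioligand at 1 nM; nonspecific binding with 100 µM R-PIA. Ki by SCTFIT, mean of 3-6 replicates.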

A further assay deals with T3, Adenosine receptor A1 (Homo sapiens, UniProt P30542).
T3 sequence (P30542 whole entry): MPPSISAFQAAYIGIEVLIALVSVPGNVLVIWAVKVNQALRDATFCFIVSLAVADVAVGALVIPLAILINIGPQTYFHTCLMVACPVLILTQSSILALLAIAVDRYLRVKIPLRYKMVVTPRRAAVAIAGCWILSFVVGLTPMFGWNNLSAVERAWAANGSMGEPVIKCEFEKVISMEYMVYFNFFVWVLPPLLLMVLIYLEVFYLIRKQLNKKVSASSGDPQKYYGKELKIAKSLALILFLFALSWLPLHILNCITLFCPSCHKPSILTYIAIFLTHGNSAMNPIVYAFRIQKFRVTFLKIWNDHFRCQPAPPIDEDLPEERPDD
The assay is described as follows: Displacement of [3H]CCPA from human A1 receptor expressed in CHO cell membrane by radioligand binding assay. The class given is cell membranes. The procedure, abridged: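 CHO membranes prepared by 1,000 x g clearing, then 100,000 x g sedimentation, resuspended in 50 mM Tris/HCl pH 7.4 and kept at -80 °C. Labelled with 1 nM radioligand; nonspecific binding with theophylline (1 mM). Ki values from SCTFIT, mean of 3-6 replicates.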

This note sets out measurements from ChEMBL document CHEMBL4673199, “Potent and selective A3 adenosine receptor antagonists bearing aminoesters as heterobifunctional moieties” (RSC Med Chem, 2021).

As a reminder, the pIC50 is the IC50 on a negative log10 scale, so that one unit is a factor of ten. What is called pKi is the Ki on a negative log10 scale, so that one unit is a factor of ten. The low end stands for a high Ki, the high end for a low Ki.

pIC50, pKi: −log10 of the molar value. Where only a bound is given, the exact number is not on record here.

Sequence of Adenosine receptor A2a (P29274 whole entry): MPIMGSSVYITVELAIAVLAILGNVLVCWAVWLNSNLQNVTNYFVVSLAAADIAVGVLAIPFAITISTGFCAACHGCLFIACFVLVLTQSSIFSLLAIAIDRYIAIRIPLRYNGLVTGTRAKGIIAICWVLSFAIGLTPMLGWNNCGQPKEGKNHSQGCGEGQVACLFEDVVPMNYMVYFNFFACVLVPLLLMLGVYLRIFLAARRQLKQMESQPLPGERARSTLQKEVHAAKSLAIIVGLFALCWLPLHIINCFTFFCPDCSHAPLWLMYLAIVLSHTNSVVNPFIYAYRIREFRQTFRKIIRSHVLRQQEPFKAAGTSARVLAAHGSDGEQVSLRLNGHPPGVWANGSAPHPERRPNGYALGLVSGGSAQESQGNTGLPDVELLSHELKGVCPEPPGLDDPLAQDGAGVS

For `CCOC(=O)CCCNc1nc2nn(C)cc2c2nc(-c3ccco3)nn12`, the pIC50 on Adenosine receptor A2b is below 5.00. The figures for the pKi at Adenosine receptor A2a, on Adenosine receptor A3 and on Adenosine receptor A1 were 6.64, 6.97 and 6.05, respectively.

`CCOC(=O)C[C@H](Nc1nc2nn(C)cc2c2nc(-c3ccco3)nn12)C(=O)OCC`: the pIC50 on Adenosine receptor A2b is below 5.00. Moreover, the values for the negative logarithm of the Ki (pKi) on Adenosine receptor A2a, at Adenosine receptor A3 and on Adenosine receptor A1 were 6.35, 7.79 and 6.26, respectively.

With `CCOC(=O)[C@@H](Cc1c[nH]c2ccccc12)Nc1nc2nn(C)cc2c2nc(-c3ccco3)nn12`, the negative logarithm of the Ki (pKi) is 6.05 at Adenosine receptor A2a, 7.22 on Adenosine receptor A3 and 5.80 on Adenosine receptor A1.

As for `CCOC(=O)[C@H](Cc1ccc(O)cc1)Nc1nc2nn(C)cc2c2nc(-c3ccco3)nn12`, the pIC50 at Adenosine receptor A2b was below 5.00. The pKi at Adenosine receptor A2a was 5.89; on Adenosine receptor A3, 7.61; at Adenosine receptor A1, 6.21.

Consider `CCOC(=O)[C@H](Cc1ccccc1)Nc1nc2nn(C)cc2c2nc(-c3ccco3)nn12`, for which the pIC50 at Adenosine receptor A2b was below 5.00. In addition, the pKi on Adenosine receptor A2a was 5.89; at Adenosine receptor A3, 7.30; at Adenosine receptor A1, 5.74.

Turning to `COC(=O)[C@@H]1CCCN1c1nc2nn(C)cc2c2nc(-c3ccco3)nn12`, the pIC50 at Adenosine receptor A2b was below 5.00. Further, the pKi at Adenosine receptor A2a is 6.37; at Adenosine receptor A3, 6.95; at Adenosine receptor A1, 5.64.

Take `CCOC(=O)CC[C@H](Nc1nc2nn(C)cc2c2nc(-c3ccco3)nn12)C(=O)OCC`: the pIC50 at Adenosine receptor A2b is below 5.00. Moreover, the pKi is 5.57 on Adenosine receptor A2a, 8.12 at Adenosine receptor A3 and 6.04 at Adenosine receptor A1.

Turning to `CCOC(=O)C(Nc1nc2nn(C)cc2c2nc(-c3ccco3)nn12)c1ccccc1` (racemic), at Adenosine receptor A2b, the negative-log IC50 (pIC50) was below 5.00. Besides, the figures for the pKi at Adenosine receptor A2a, on Adenosine receptor A3 and on Adenosine receptor A1 were 6.07, 9.51 and 6.76, respectively.

For the molecule `CCOC(=O)C(C)Nc1nc2nn(C)cc2c2nc(-c3ccco3)nn12` (racemic), at Adenosine receptor A2b, the pIC50 is below 5.00. In addition, the pKi is 6.09 at Adenosine receptor A2a, 7.81 on Adenosine receptor A3 and 5.66 on Adenosine receptor A1.

Take `CCOC(=O)C(CO)Nc1nc2nn(C)cc2c2nc(-c3ccco3)nn12` (racemic): the pKi on Adenosine receptor A2a was 6.46; at Adenosine receptor A3, 7.77; on Adenosine receptor A1, 6.51.

As for `CCOC(=O)C(Nc1nc2nn(C)cc2c2nc(-c3ccco3)nn12)C(O)c1ccccc1` (racemic), the pIC50 at Adenosine receptor A2b was below 5.00. In addition, the negative logarithm of the Ki (pKi) is 6.42 at Adenosine receptor A2a, 7.33 on Adenosine receptor A3 and 6.05 on Adenosine receptor A1.

Take `CCCCC(Nc1nc2nn(C)cc2c2nc(-c3ccco3)nn12)C(=O)OCC` (racemic): the negative-log IC50 (pIC50) on Adenosine receptor A2b was below 5.00. Further, the results for the pKi at Adenosine receptor A2a, at Adenosine receptor A3 and on Adenosine receptor A1 were 6.26, 8.97 and 6.41, respectively.

As to `CCOC(=O)C(CC(C)C)Nc1nc2nn(C)cc2c2nc(-c3ccco3)nn12` (racemic), the pIC50 on Adenosine receptor A2b was below 5.00. Further, the pKi was 6.40 on Adenosine receptor A2a, 9.30 at Adenosine receptor A3 and 6.49 on Adenosine receptor A1.

For `CCOC(=O)C(Nc1nc2nn(C)cc2c2nc(-c3ccco3)nn12)C(C)C` (racemic), the pIC50 on Adenosine receptor A2b is below 5.00. The pKi at Adenosine receptor A2a is 5.90; on Adenosine receptor A3, 8.76; on Adenosine receptor A1 it was 6.23.
